Values after ≈ are worked out from the molar mass of the structure shown. Active and inactive are the calls of the source. No cut-off for these calls is given here.
Legend:
Plasmodium falciparum [1] = assay: Antiplasmodial activity against Plasmodium falciparum NF54; format: functional, organism-based
Outline: (§1)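 P. falciparum (NF54 chloroquine-sensitive, K1 chloroquine-resistant) cultured in vitro in human A+ erythrocytes with Albumax. Readout is inhibition of parasite-specific [3H]hypoxanthine incorporation. IC50 in µg/mL taken from logarithmic dose–response curves.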

Plasmodium falciparum [2] = assay: Antiplasmodial activity against Plasmodium falciparum K1; format: functional, organism-based; outline: as §1
[3] = system: Trypanosoma brucei rhodesiense; assay: 50% antitrypanosomal activity against Trypanosoma rhodesiense; format: functional, organism-based
Outline: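 T. brucei rhodesiense grown axenically in culture medium supplemented with horse serum. IC50 in µg/mL.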

Trypanosoma cruzi = assay: 50% antitrypanosomal activity against Trypanosoma cruzi; format: functional, organism-based
Outline: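 Tulahuen strain of T. cruzi expressing E. coli β-galactosidase, grown as intracellular amastigotes in mammalian fibroblasts with drug for 5 days. Viability read colorimetrically from β-galactosidase turnover of chlorophenol red β-D-galactopyranoside, quantified on an ELISA reader. IC50 in µg/mL.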

L6 = assay: Cytotoxic effect in rat skeletal muscle myoblast L6 cells; format: functional, cell-based
Outline: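 Rat L6 skeletal muscle myoblast cells. IC50 in µg/mL.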

[4] = biological target: Tyrosine-protein kinase Lck (Homo sapiens) (UniProt P06239); assay: Inhibition of p56 Lck tyrosine kinase at 200 ug/mL (inactive)
[5] = system: Aspergillus pseudoglaucus; assay: Zone of inhibition from the edge of a circular filter disk impregnated with test substance, against Eurotium repens (antifungal activity); NA means inactive.; format: functional, organism-based
Outline: (§2)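 Agar diffusion assay. Filter disks loaded with 0.02 mg sample each. Zone of inhibition measured in mm from the disk edge against the fungi Eurotium repens or Ustilago violacea (Microbotryum violaceum).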

Microbotryum violaceum = assay: Zone of inhibition from the edge of a circular filter disk impregnated with test substance, against Ustilago violacea (antifungal activity); NA means inactive.; format: functional, organism-based; outline: as §2
[6] = Plasmodium falciparum, read-out: IC50
[7] = Trypanosoma brucei, read-out: IC50
[8] = Trypanosoma cruzi, read-out: IC50

Tyrosine-protein kinase Lck (Homo sapiens), sequence (P06239 2-509 limits assumed): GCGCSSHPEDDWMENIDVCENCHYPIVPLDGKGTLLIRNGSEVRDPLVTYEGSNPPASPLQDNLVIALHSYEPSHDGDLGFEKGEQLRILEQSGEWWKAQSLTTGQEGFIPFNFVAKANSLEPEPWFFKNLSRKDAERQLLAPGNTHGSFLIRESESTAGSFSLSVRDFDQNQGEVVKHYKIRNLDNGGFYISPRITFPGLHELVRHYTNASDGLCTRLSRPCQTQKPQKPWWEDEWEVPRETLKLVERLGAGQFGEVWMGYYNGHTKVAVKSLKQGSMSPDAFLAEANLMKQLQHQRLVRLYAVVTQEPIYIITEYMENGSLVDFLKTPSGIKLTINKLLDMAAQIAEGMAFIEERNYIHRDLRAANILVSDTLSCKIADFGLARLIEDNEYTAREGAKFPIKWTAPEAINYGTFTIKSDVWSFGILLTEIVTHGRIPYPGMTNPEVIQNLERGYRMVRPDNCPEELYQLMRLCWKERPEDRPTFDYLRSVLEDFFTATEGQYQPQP

With `CCCCC/C=C/C(=O)O[C@H]1C[C@@H]2[C@H](CCCCC(O)CCC)CCC[C@@H]2N(C(=O)c2ccc(Br)cc2)[C@@H]1C` (stereo partly specified) as the compound, how does the IC50 (Plasmodium falciparum [1]; [6]) read?
Its IC50 is 0.4 µg/mL (≈ 0.662 µM).

And the IC50 (Plasmodium falciparum [2]; [6])?
Its IC50 is 0.5 µg/mL (≈ 0.827 µM).

What about the IC50 [3, 7] of the same compound?
The IC50 was 36.9 µg/mL (≈ 60.9 µM).

Which IC50 (Plasmodium falciparum [1]; [6]) does the source give for `CCCC(O)CCCC[C@@H]1CCC[C@@H]2N[C@H](C)[C@@H](O)C[C@H]12` (stereo in doubt; 1) [listing 1 of 2 here] here?
The IC50 was 10 µg/mL (≈ 33.6 µM).

And the IC50 (Plasmodium falciparum [2]; [6])?
Its IC50 is 6.1 µg/mL (≈ 20.5 µM).

And the IC50 (Trypanosoma cruzi; [8])?
The IC50 was 37.2 µg/mL (≈ 125 µM).

What about the IC50 (L6) of the same compound?
The IC50 was > 30 µg/mL.

What about the IC50 [3] of the same compound?
The IC50 was 5.6 µg/mL (≈ 18.8 µM).

For `CCCC(O)CCCC[C@@H]1CCC[C@@H]2N[C@H](C)[C@@H](O)C[C@H]12` (stereo in doubt; 1) [listing 2 of 2 here], which NA [4] is on record?
The NA was “inactive”.

With `CCCC(O)CCCC[C@@H]1CCC[C@@H]2N[C@H](C)[C@@H](O)C[C@H]12` (stereo in doubt; 2) [listing 1 of 2 here] as the compound, how does the IC50 (Plasmodium falciparum [1]) read?
Its IC50 is 10 µg/mL (≈ 33.6 µM).

What about the IC50 (Plasmodium falciparum [2]) of the same compound?
The IC50 was 4 µg/mL (≈ 13.4 µM).

And the IC50 (Trypanosoma cruzi)?
The IC50 was 37.3 µg/mL (≈ 125 µM).

And the IC50 (L6)?
The IC50 was > 30 µg/mL.

And the IC50 [3]?
The IC50 was 1.97 µg/mL (≈ 6.62 µM).

How did the NA [5] turn out when `CCCC(O)CCCC[C@@H]1CCC[C@@H]2N[C@H](C)[C@@H](O)C[C@H]12` (stereo in doubt; 2) [listing 2 of 2 here] was run?
The NA was “inactive”.

What about the NA (Microbotryum violaceum) of the same compound?
The NA was “inactive”.

What about the NA [4] of the same compound?
The NA was “inactive”.

`C[C@@H]1CC[C@H]2[C@@H](C)C(=O)O[C@@H]3O[C@@]4(C)CC[C@@H]1[C@]32OO4` [ARTEMISININ] was tested. Which IC50 (Plasmodium falciparum [1]; [6]) did it give?
Its IC50 is 0.003 µg/mL (≈ 0.0106 µM).

And the IC50 (Plasmodium falciparum [2]; [6])?
The IC50 was 0.001 µg/mL (≈ 0.00354 µM).

How did the IC50 (Plasmodium falciparum [1]; [6]) turn out when `CCCCC/C=C/C(=O)O[C@H]1C[C@@H]2[C@H](CCCCC(O)CCC)CCC[C@@H]2N[C@@H]1C` (stereo partly specified) [LEPADIN E] was run?
Its IC50 is 0.9 µg/mL (≈ 2.13 µM).

What about the IC50 (Plasmodium falciparum [2]; [6]) of the same compound?
The IC50 was 0.4 µg/mL (≈ 0.949 µM).

And the IC50 (Trypanosoma cruzi; [8])?
The IC50 was 2.2 µg/mL (≈ 5.22 µM).

And the IC50 (L6)?
Its IC50 is 16.2 µg/mL (≈ 38.4 µM).

And the IC50 [3, 7]?
Its IC50 is 0.38 µg/mL (≈ 0.901 µM).

`CCCCC/C=C/C(=O)O[C@H]1C[C@@H]2[C@H](CCCCC(O)CCC)CCC[C@@H]2N[C@H]1C` (stereo partly specified) [LEPADIN F] was tested. Which IC50 (Plasmodium falciparum [1]; [6]) did it give?
Its IC50 is 0.3 µg/mL (≈ 0.711 µM).

What about the IC50 (Plasmodium falciparum [2]; [6]) of the same compound?
Its IC50 is 0.2 µg/mL (≈ 0.474 µM).

What about the IC50 (Trypanosoma cruzi; [8]) of the same compound?
The IC50 was 2.6 µg/mL (≈ 6.17 µM).

What about the IC50 (L6) of the same compound?
The IC50 was 18.3 µg/mL (≈ 43.4 µM).

What about the IC50 [3, 7] of the same compound?
The IC50 was 0.23 µg/mL (≈ 0.545 µM).

Which IC50 (Trypanosoma cruzi; [8]) does the source give for `Nc1nc(N)nc(Nc2ccc([As]3SCC(CO)S3)cc2)n1` (stereo unspecified) [MELARSOPROL] here?
The IC50 was 0.6 µg/mL.

What about the IC50 [3, 7] of the same compound?
Its IC50 is 0.0026 µg/mL.
